Results published in paper PMC8247525 (Diabetes Care, 2021).
Starred links: 1 amine or outer side, 2 acyl side, 3 side chain; linkers in the order of their positions; H or OH if unused. Groups on a side chain read outwards from the residue. No end group written: not given here. *: point of attachment. γGlu = O=C(O)[C@H](CCC(=O)[*:2])N[*:1]; Palmitoyl = CCCCCCCCCCCCCCCC(=O)*

Legend:
[1] = test system: participants with overweight or obesity and type 2 diabetes; experiment: Phase 2b study: glycemic control; assay type: in vivo, human; details: on metformin, LS mean (95% CI), ANCOVA, LOCF
[2] = test system: participants with overweight or obesity and type 2 diabetes; experiment: Phase 2b study: body weight; assay type: in vivo, human; details: for Percent change in body weight from baseline to week 14: LS mean (95% CI), ANCOVA, LOCF; for Weight loss, placebo-adjusted change from baseline: week 54
[3] = test system: participants with overweight or obesity and type 2 diabetes; experiment: Phase 2b study: hepatic parameters; assay type: in vivo, human; details: LS mean (95% CI); for Percent change from baseline in GGT levels: after 54 weeks, ad hoc
[4] = test system: participants with overweight or obesity and type 2 diabetes; experiment: Phase 2b study: safety; assay type: in vivo, human
[5] = test system: participants with overweight or obesity and type 2 diabetes; experiment: Phase 2b study: anti-drug antibodies and exposure; assay type: in vivo, human
Procedure, shortened: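 Dosing started at 100 µg and rose weekly by 100 µg. Anti-drug antibodies, a secondary end point, were measured in all treated participants by a high-sensitivity assay. Titers were split at 80 and related to trough drug concentrations.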

[6] = cited from earlier work; for Reduction of mean body weight: head-to-head phase 2 trial of semaglutide with liraglutide
[7] = cotadutide 100 µg s.c. once daily
[8] = cotadutide 200 µg s.c. once daily
[9] = cotadutide 300 µg s.c. once daily
[10] = liraglutide 1.8 mg s.c. once daily

Cotadutide
Change from baseline to week 14 in HbA1c levels [1, 7]: –1.11 [–1.30, –0.93] | Change from baseline to week 14 in HbA1c levels [1, 8]: –1.32 [–1.44, –1.21] | Change from baseline to week 14 in HbA1c levels [1, 9]: –1.26 [–1.38, –1.14] | Percent change in body weight from baseline to week 14 [2, 7]: –2.98 [–3.87, –2.09] % | Percent change in body weight from baseline to week 14 [2, 8]: –3.67 [–4.22, –3.13] % | Percent change in body weight from baseline to week 14 [2, 9]: –5.01 [–5.57, –4.45] % | Weight loss, placebo-adjusted change from baseline [2, 9]: –4.34% | Percent change in fatty liver index, change from baseline [3, 7]: –8.08 [–10.62, –5.54] % | Percent change from baseline in GGT levels [3, 7]: –10.54 [–26.75, 5.68] % | Percent change in fatty liver index, change from baseline [3, 8]: –6.73 [–8.29, –5.17] % | Percent change in fatty liver index, change from baseline [3, 9]: –8.18 [–9.79, –6.57] % | Percent change from baseline in GGT levels [3, 9]: –12.17 [–22.45, –1.90] % | Pulse rate versus placebo ([4]; all tested doses of cotadutide, all P = 0.001 to P = 0.006): Increases in pulse rates | Systolic blood pressure [4, 9]: reduction in systolic blood pressure | Rate pressure product ([4]; cotadutide treatment, ad hoc): no notable changes in rate pressure product | Anti-drug antibody (ADA) incidence ([5]; cotadutide-treated participants, all doses, high-sensitivity assay): 60.8% | Impact of ADA titer above 80 on pharmacokinetics, relative to population average ([5]; cotadutide, trough concentrations higher at titer >80): approximately twofold

Liraglutide: GLP-1 receptor monoagonist, open-label active comparator 1.8 mg (HAEGTFTSDVSSYLEGQAAK([γGlu-Palmitoyl])EFIAWLVRGRG; chains of the INN, looked up) [reference compound]
Percent change in body weight from baseline to week 14 ([2]; liraglutide 1.8 mg s.c. once daily, open-label): –3.44 [–4.20, –2.68] % | Weight loss, placebo-adjusted change from baseline [2, 10]: –2.65% | Percent change from baseline in GGT levels [3, 10]: –10.54 [–24.41, 3.33] % | Reduction of mean body weight [6]: 7.8% | Reduction of body weight ([6]; phase 2 and phase 3 clinical trials): 6–8%

semaglutide
Reduction of mean body weight [6]: 6.0–13.8%
